For series [1], the target named is T1, Broad substrate specificity ATP-binding cassette transporter ABCG2 (Homo sapiens, UniProt Q9UNQ0).
T1 sequence (Q9UNQ0 whole entry): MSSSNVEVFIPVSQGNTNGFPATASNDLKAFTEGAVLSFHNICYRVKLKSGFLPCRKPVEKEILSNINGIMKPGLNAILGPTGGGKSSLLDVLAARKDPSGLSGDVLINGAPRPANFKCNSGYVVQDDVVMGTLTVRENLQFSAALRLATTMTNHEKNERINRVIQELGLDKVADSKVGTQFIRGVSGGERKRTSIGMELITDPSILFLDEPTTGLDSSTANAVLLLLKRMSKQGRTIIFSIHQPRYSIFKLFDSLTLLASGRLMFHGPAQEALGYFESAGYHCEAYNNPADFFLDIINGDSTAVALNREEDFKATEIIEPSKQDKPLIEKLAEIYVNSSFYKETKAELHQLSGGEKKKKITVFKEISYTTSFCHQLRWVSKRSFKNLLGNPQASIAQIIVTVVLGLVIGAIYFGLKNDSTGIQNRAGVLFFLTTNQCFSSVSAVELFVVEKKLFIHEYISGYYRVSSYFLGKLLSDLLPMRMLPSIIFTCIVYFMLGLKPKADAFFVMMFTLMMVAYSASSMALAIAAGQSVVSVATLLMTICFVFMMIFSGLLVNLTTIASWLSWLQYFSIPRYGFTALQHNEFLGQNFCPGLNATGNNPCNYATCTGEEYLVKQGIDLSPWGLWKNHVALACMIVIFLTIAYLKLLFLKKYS
Description: Inhibition of c-terminal GFP-tagged human ABCG2 expressed in MDCK2 cells preincubated for 30 mins before Hoechst 33342 addition by Hoechst 33342 accumulation assay. Type of series: cell-based. In outline:
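MDCK II cells transfected with human ABCG2 fused C-terminally to GFP, washed in Krebs-HEPES buffer pH 7.0; ~30,000 cells/well, compound 30 min at 37 °C. 6 µM Hoechst 33342 solution added, fluorescence (ex 355/em 460 nm) every 60 s to 120 min. Final methanol ≤5%, DMSO ≤0.1%.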

The target of series [2] is ATP-dependent translocase ABCB1 (Homo sapiens, UniProt P08183). Kind of series: Inhibition of ABCB1 in human A2780adr cells preincubated for 30 mins before calcein AM addition by calcein AM assay. The class given is cell-based. In outline:
(§1)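 A2780adr cells (ABCB1-overexpressing, doxorubicin-selected one passage every 10 passages) washed three times in Krebs-HEPES buffer pH 7.0; ~30,000 cells/well with compound dilutions, 30 min at 37 °C, 5% CO2. Calcein AM added (1.25 µM solution), fluorescence (ex 485/em 520 nm) read every 60 s for 60 min at 37 °C. Single-point screen at 10 µM relative to cyclosporine A; IC50 from full curves.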

The target of a further series is ABCB1 (Homo sapiens, UniProt P08183). Kind of series: Inhibition of ABCB1 in human A2780adr cells at 10 uM preincubated for 30 mins before calcein AM addition by calcein AM assay relative to CsA. The class given is cell-based. Conditions: probe calcein AM. A digest of the protocol: as §1
Chain of ABCB1 (P08183 whole entry): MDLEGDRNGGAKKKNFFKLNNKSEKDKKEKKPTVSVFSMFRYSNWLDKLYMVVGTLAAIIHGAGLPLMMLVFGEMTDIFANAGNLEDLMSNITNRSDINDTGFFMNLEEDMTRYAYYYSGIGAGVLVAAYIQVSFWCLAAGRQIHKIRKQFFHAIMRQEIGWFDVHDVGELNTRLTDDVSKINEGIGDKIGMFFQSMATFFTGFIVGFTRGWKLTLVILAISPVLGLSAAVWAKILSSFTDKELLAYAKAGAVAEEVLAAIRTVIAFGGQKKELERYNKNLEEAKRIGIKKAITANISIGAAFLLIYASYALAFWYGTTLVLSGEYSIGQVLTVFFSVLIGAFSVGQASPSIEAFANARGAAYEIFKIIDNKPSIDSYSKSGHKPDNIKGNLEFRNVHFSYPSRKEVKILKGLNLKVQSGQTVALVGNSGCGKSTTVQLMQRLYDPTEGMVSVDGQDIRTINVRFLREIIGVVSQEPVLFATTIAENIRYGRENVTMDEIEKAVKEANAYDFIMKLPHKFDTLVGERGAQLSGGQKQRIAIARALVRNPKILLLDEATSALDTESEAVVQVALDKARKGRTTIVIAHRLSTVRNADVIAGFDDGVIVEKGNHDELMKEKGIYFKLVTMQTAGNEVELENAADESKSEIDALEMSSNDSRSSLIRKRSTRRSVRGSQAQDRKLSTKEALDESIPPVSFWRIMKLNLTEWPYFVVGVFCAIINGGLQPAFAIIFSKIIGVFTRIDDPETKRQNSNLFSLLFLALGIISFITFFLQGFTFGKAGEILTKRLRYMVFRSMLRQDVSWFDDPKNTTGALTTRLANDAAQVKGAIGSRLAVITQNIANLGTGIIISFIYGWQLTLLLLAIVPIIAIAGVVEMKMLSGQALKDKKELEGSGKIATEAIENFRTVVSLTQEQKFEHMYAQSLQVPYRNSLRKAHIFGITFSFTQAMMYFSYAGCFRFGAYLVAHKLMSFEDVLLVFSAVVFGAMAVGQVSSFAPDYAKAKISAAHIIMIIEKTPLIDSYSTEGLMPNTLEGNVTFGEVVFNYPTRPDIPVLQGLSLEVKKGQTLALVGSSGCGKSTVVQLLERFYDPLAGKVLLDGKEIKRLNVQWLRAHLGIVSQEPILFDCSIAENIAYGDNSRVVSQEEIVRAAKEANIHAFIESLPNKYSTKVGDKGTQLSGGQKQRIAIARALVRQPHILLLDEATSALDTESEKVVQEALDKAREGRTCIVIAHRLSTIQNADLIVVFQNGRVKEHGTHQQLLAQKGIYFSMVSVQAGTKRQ
Series [3] deals with T1, Broad substrate specificity ATP-binding cassette transporter ABCG2. Description: Inhibition of c-terminal GFP-tagged human ABCG2 expressed in MDCK2 cells preincubated for 30 mins before Pheophorbide A addition by Pheophorbide A assay. Type of series: cell-based.
A short description of series [4]: Intrinsic cytotoxicity against MDCK2 cells over-expressing human ABCG2 incubated for 72 hrs by MTT assay. Type of series: ADME, cell-based, Canis lupus familiaris, MDCK-II. To be noted: dog. In outline: (§2)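 MDCK II cells incubated 72 h with compound dilutions, then MTT added; viability from formazan formation. […] Methanol (≤1.8%) and DMSO (≤1%) vehicle tested alone.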
For orientation: Tetrazolium dyes change colour on reduction, which living cells bring about.

A short description of series [5]: Intrinsic cytotoxicity against parental MDCK2 cells incubated for 72 hrs by MTT assay. The class given is cell-based, Canis lupus familiaris, MDCK-II. Conditions: dog. A digest of the protocol: as §2
Series [6] deals with ABCG2. Description: Therapeutic index, ratio of GI50 for intrinsic cytotoxicity against MDCK2 cells over-expressing human ABCG2 top IC50 for inhibition of c-terminal GFP-tagged human ABCG2 expressed in MDCK2 cells. To be noted: dog, read-out: RatioGI50. The class given is toxicity, cell-based. In outline:
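Ratio of MTT GI50 (72 h, MDCK II) to IC50 from the Hoechst 33342 accumulation assay.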

The target of a further series is ABCC1 (Homo sapiens, UniProt P33527). Kind of series: Inhibition of ABCC1 in human H69AR cells at 10 uM preincubated for 30 mins before calcein AM addition by calcein AM assay relative to CsA. The class given is cell-based. To be noted: probe calcein AM. In outline:
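H69AR cells (ABCC1-overexpressing) washed in Krebs-HEPES buffer pH 7.0; ~30,000 cells/well preincubated with compound 30 min at 37 °C, 5% CO2. Then 1.25 µM calcein AM solution added, fluorescence at ex 485/em 520 nm every 60 s for 60 min at 37 °C. Screened at 10 µM; activity expressed relative to cyclosporine A.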

The test system of series [7] is ABCG2. Description: Therapeutic index, ratio of GI50 for intrinsic cytotoxicity against MDCK2 cells over-expressing human ABCG2 top IC50 for inhibition of c-terminal GFP-tagged human ABCG2 expressed in MDCK2 cells relative to Ko143. Type of series: toxicity, cell-based. Conditions: dog, read-out: TI.

The structures appear in SMILES notation.

Chain of ABCC1 (P33527 whole entry): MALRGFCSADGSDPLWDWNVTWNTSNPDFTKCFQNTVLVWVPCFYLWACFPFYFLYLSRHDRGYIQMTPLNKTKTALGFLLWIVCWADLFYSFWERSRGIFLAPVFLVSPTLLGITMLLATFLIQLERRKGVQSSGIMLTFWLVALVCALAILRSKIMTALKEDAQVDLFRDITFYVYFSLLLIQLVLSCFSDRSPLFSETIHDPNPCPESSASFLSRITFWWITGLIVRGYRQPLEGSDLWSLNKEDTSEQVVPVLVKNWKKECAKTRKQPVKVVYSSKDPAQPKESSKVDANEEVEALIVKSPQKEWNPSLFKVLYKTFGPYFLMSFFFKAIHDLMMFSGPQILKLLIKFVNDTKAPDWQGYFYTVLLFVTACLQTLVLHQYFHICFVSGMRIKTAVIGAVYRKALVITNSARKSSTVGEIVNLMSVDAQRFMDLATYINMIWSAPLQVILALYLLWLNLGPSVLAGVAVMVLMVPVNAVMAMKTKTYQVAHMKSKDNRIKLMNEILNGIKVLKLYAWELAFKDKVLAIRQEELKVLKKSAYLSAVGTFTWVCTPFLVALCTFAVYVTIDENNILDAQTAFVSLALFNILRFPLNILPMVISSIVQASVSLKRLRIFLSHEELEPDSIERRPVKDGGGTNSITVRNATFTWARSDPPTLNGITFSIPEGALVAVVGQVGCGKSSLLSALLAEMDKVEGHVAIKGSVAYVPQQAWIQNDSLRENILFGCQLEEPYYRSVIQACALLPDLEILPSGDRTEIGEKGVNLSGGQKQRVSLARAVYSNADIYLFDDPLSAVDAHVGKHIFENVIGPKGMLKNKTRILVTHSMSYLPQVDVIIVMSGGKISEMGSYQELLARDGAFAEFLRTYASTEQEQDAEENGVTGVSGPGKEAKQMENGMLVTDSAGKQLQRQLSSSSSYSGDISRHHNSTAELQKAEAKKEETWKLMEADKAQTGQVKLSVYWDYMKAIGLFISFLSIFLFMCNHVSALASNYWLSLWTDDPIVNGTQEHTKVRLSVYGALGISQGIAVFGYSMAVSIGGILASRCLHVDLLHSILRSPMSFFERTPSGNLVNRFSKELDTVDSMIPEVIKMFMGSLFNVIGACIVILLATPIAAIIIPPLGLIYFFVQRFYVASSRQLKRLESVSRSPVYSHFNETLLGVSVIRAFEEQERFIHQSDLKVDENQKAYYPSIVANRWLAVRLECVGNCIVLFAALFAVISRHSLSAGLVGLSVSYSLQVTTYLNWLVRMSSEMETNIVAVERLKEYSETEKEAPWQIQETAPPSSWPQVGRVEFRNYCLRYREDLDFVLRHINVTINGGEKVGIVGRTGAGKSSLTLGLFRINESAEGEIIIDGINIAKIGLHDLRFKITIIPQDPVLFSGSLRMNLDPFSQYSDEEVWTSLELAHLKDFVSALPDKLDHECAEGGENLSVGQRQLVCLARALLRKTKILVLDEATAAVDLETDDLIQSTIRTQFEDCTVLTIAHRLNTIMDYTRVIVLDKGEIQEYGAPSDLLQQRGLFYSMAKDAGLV
Chain of ATP-dependent translocase ABCB1 (P08183 whole entry): as the sequence (P08183 whole entry) above

As to `Cc1ccc(Nc2nc(-c3ccccc3)nc3ccccc23)cc1`, the IC50 in series [1] turned out to be 1480 nM.

`Fc1cccc(Nc2cc(-c3ccccc3)nc3ccccc23)c1`: the 50% inhibitory concentration (IC50) in [1] was 2130 nM.

Consider `N#Cc1ccc(Nc2cc(-c3ccccc3)nc3ccccc23)cc1`, for which the IC50 in series [1] was 846 nM; in series [2] it was 4740 nM. Moreover, the inhibition at 10 µM on ABCB1 is more than 25%.

In the case of `CC(C)(C)c1cccc(Nc2nc(-c3ccccc3)nc3ccccc23)c1`, the IC50 in [1] came to 1070 nM.

On to `CC(=O)Nc1cccc(Nc2nc(-c3ccccc3)nc3ccccc23)c1`, for which the figures for the IC50 in series [1] and in [3] were 278 nM and 224 nM, respectively. The figures for the GI50 at 72 h in [4] and in series [5] were 12900 nM and 30900 nM, respectively. Moreover, in the series with ABCG2 [6], the selectivity ratio was determined as 46.4.

In the case of `CSc1cccc(Nc2cc(-c3ccccc3)nc3ccccc23)c1`, the IC50 in series [1] was 1900 nM; in [2], 1420 nM. Also, the inhibition at 10 µM at ABCB1 and at ABCC1 was more than 25% each time.

As for `Ic1ccc(Nc2nc(-c3ccccc3)nc3ccccc23)cc1`, the IC50 in series [1] is 612 nM. Moreover, the GI50 at 72 h in series [4] stood at 9250 nM; in series [5], 8850 nM. For the same molecule, in the series on ABCG2 [6], the selectivity ratio stood at 15.1.

In the case of `Fc1ccc(Nc2nc(-c3ccccc3)nc3ccccc23)cc1`, in [1], the IC50 worked out at 1060 nM. Besides, the GI50 at 72 h in series [4] is 29000 nM; in [5], 25600 nM. Moreover, the selectivity ratio with ABCG2 [6] was determined as 27.4.

For the molecule `CSc1cccc(Nc2nc(-c3ccccc3)nc3ccccc23)c1`, the IC50 in [1] turned out to be 1190 nM. Besides, the inhibition at 10 µM on ABCC1 is more than 25%.

For `O=C(Nc1ccccc1C(=O)Nc1ccc(CCN2CCc3ccccc3C2)cc1)c1cnc2ccccc2c1`, the IC50 in [1] was 704 nM; in series [3], 741 nM.

`Ic1cccc(Nc2nc(-c3ccccc3)nc3ccccc23)c1`: in series [1], the IC50 was determined as 791 nM. For the same molecule, the GI50 at 72 h turned out to be 4750 nM in series [4] and 16600 nM in [5].

As to `COc1cc(Nc2nc(-c3ccccc3)nc3ccccc23)ccc1Br`, the IC50 in series [1] was determined as 289 nM; in series [3] it was 202 nM.

With `COc1ccc2c3c([nH]c2c1)[C@H](CC(C)C)N1C(=O)[C@H](CCC(=O)OC(C)(C)C)NC(=O)[C@@H]1C3`, the GI50 at 72 h in series [4] was found to be 11100 nM; in series [5], 10900 nM.

`CC(C)(C)OC(=O)c1ccc(Nc2nc(-c3ccccc3)nc3ccccc23)cc1` yielded an IC50 in series [1] of 5650 nM.

With `COC(=O)c1ccc(Nc2nc(-c3ccccc3)nc3ccccc23)cc1`, the IC50 in [1] was 944 nM. Further, the inhibition at 10 µM at ABCC1 is more than 25%.

For `Fc1cccc(Nc2nc(-c3ccccc3)nc3ccccc23)c1`, the values for the IC50 in series [1] and in series [3] were 355 nM and 405 nM, respectively. The GI50 at 72 h in series [4] was found to be 17200 nM; in series [5] it was 27500 nM. In addition, the selectivity ratio in the series with ABCG2 [6] was found to be 48.5.

In the case of `Clc1ccc(Nc2nc(-c3ccccc3)nc3ccccc23)cc1`, the IC50 in [1] was found to be 830 nM. Moreover, the GI50 at 72 h in series [4] amounted to 6750 nM; in series [5] it was 14800 nM. The selectivity ratio in the series with ABCG2 [6] stood at 8.13.

Molecule `Cc1cc(Nc2nc(-c3ccccc3)nc3ccccc23)ccc1I` displayed an IC50 in series [1] of 1460 nM.

As for `CC(=O)Nc1cccc(Nc2cc(-c3ccccc3)nc3ccccc23)c1`, the IC50 in series [1] is 1630 nM; in series [2], 660 nM. Besides, the inhibition at 10 µM at ABCB1 and on ABCC1 was more than 25% in each case.

Turning to `Cc1cccc(Nc2nc(-c3ccccc3)nc3ccccc23)c1`, the concentration for half-maximal inhibition (IC50) in series [1] is 1150 nM; in [2], 3000 nM. Further, the inhibition at 10 µM on ABCB1 is more than 25%. Moreover, the GI50 at 72 h in series [4] turned out to be 12800 nM; in series [5], 24000 nM. The selectivity ratio in the series on ABCG2 [6] is 11.1.

For the molecule `C#Cc1cccc(Nc2nc(-c3ccccc3)nc3ccccc23)c1`, the values for the IC50 in series [1] and in [3] were 672 nM and 513 nM, respectively.

For `COc1ccc(Nc2nc(-c3ccccc3)nc3ccccc23)cc1F`, the IC50 in series [1] was 872 nM; in series [3], 689 nM.

As to `CC(C)(C)c1ccc(Nc2nc(-c3ccccc3)nc3ccccc23)cc1`, the IC50 in series [1] turned out to be 1060 nM.

For `O=C(O)c1ccc(Nc2nc(-c3ccccc3)nc3ccccc23)cc1`, in series [1], the IC50 worked out at 6380 nM. For the same molecule, the inhibition at 10 µM on ABCC1 is more than 25%.

On to `O=[N+]([O-])c1cc(Nc2nc(-c3ccccc3)nc3ccccc23)ccc1O`, for which the IC50 turned out to be 80 nM in series [1] and 113 nM in series [3]. In addition, the figures for the GI50 at 72 h in series [4] and in series [5] were 52400 nM and 152000 nM, respectively. In addition, the selectivity ratio in the series with ABCG2 [6] amounted to 655; in the series on ABCG2 [7] it was 13.

In the case of `N#Cc1ccc(Nc2nc(-c3ccccc3)nc3ccccc23)cc1`, the results for the IC50 in [1] and in series [3] were 69.9 nM and 84.5 nM, respectively. For the same molecule, the figures for the GI50 at 72 h in [4] and in series [5] were 7960 nM and 16600 nM, respectively. Further, the selectivity ratio with ABCG2 [6] came to 113.

With `O=S(=O)(F)c1ccc(Nc2nc(-c3ccccc3)nc3ccccc23)cc1`, the IC50 in series [1] was 556 nM.

Take `COc1cccc(Nc2cc(-c3ccccc3)nc3ccccc23)c1`: the IC50 in series [1] is 951 nM; in series [2], 2780 nM. Moreover, the inhibition at 10 µM at ABCB1 is more than 25%.

With `COc1ccc(Nc2nc(-c3ccccc3)nc3ccccc23)cc1OC`, the IC50 in series [1] was 152 nM; in series [2], 1860 nM. Also, at ABCB1, the inhibition at 10 µM was more than 25%. For the same molecule, the GI50 at 72 h in [4] was found to be 22500 nM; in series [5], 17000 nM. Further, in the series on ABCG2 [6], the selectivity ratio stood at 148.

Consider `Oc1ccc(Nc2nc(-c3ccccc3)nc3ccccc23)cc1`, for which the values for the IC50 in series [1] and in series [3] were 204 nM and 304 nM, respectively. The GI50 at 72 h in series [4] is 12200 nM; in series [5], 26900 nM. The selectivity ratio in the series on ABCG2 [6] was 59.8.

Broadly, the IC50 is the point on the concentration scale where inhibition reaches its midpoint. The inhibition is the relative decrease from the control value, in per cent. What is called GI50 is the concentration giving 50% growth inhibition.
